The source made the active and inactive calls. The calls are words filed in the database; no cut-off is given here.

One series has as its target T1, Androgen receptor (Homo sapiens, UniProt P10275).
T1 sequence (P10275 whole entry): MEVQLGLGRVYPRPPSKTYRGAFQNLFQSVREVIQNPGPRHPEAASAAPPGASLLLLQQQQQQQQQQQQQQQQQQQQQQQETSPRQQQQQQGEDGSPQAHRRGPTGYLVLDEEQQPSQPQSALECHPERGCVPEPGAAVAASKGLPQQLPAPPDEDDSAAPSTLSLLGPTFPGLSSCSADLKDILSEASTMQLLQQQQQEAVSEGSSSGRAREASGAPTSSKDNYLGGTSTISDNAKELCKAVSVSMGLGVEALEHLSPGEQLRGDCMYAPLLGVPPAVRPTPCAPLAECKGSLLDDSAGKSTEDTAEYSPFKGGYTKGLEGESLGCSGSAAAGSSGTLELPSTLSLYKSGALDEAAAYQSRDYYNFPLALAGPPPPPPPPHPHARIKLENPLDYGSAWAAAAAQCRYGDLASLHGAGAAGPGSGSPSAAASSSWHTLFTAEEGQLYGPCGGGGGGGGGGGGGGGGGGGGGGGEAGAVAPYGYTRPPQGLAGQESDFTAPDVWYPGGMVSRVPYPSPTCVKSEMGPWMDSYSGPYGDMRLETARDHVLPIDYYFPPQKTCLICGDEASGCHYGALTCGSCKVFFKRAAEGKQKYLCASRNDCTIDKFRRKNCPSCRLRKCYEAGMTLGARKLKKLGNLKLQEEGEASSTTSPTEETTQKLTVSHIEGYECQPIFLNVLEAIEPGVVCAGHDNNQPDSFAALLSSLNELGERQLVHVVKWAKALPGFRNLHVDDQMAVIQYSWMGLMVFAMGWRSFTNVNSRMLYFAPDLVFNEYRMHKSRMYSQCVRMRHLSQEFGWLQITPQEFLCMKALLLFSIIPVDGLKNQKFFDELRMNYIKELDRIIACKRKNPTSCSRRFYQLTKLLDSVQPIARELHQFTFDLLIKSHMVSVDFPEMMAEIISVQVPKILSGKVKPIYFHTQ
Briefly: Antagonist activity at AR in human LNCAP cells assessed as reduction in DHT-induced transcriptional activation after 24 hrs by luciferase reporter gene assay. It is filed as cell-based.

Series [1] concerns the target T2, Androgen receptor (Homo sapiens) (UniProt P10275).
T2 sequence (whole entry): T1 sequence (P10275 whole entry)
Description: Antagonist activity at AR (unknown origin) expressed in human PC3 cells assessed as reduction in DHT-induced transcriptional activation at 3 to 10 uM after 24 hrs by luciferase reporter gene assay. The class given is cell-based. The method, boiled down: (§1)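 PC-3 cells (AR-negative) co-transfected with wild-type or AR-V7 expression vector plus PSA promoter-luciferase reporter (pGL3PSAp-5.8, 0.5 ug/well); seeded 50,000/well, transfected after 24 h, treated with compounds ± 1 nM DHT for 24 h from 24 h post-transfection; lysed cells read for luciferase activity by luminometer.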

The subject of series [2] is Androgen receptor (Homo sapiens), P10275 [UNDEFINED MUTATION]. Description: Antagonist activity at AR V7 mutant (unknown origin) expressed in human PC3 cells assessed as reduction in DHT-induced transcriptional activation after 24 hrs by luciferase reporter gene assay. The class given is cell-based. The method, boiled down:
as §1

Series [3] concerns LNCaP. Description: Antiproliferative activity against human LNCAP cells assessed as reduction in cell growth at 10 uM treated every 2 days for 4 days by hemocytometry. The class given is functional, cell-based.
Series [4] deals with T2, Androgen receptor (Homo sapiens). Briefly: Antagonist activity at AR in human LNCAP cells assessed as reduction in DHT-induced cell growth at 1 to 3 uM treated for every 2 days for 4 days by hemocytometry. It is filed as cell-based.
For series [5], the system named is LNCaP. Description: Antiproliferative activity against human LNCAP cells assessed as reduction in cell growth treated every 2 days for 4 days by hemocytometry. The class given is functional, cell-based.
The test system of series [6] is PC-3. Description: Antiproliferative activity against human PC3 cells assessed as reduction in cell growth treated every 2 days for 4 days by hemocytometry. The class given is functional, cell-based.
The test system of the next series is DU-145. Briefly: Antiproliferative activity against human DU145 cells assessed as reduction in cell growth treated every 2 days for 4 days by hemocytometry. It is filed as functional, cell-based.
Series [7] is filed under the species Homo sapiens. Description: Antiproliferative activity against human LNCaP-SF cells assessed as reduction in cell growth at 10 uM treated every 2 days for 4 days by hemocytometry. The class given is functional, cell-based. The method, boiled down: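 LNCaP-SF castration-resistant subline cultured 4 days with compound at stated concentrations, with or without 0.1 nM DHT; growth assessed by cell counting.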

The nature of series [8]: Antiproliferative activity against human PC3-TxR cells assessed as reduction in cell growth treated every 2 days for 4 days by hemocytometry. The class given is functional, cell-based.
A short description of series [9]: Antiproliferative activity against human PC3/TxR/CxR cells assessed as reduction in cell growth treated every 2 days for 4 days by hemocytometry. The class given is functional, cell-based.
Series [10] in a line: Antiproliferative activity against human DU145-TxR cells assessed as reduction in cell growth treated every 2 days for 4 days by hemocytometry. The class given is functional, cell-based.
The nature of series [11]: Antiproliferative activity against human DU145/TxR/CxR cells assessed as reduction in cell growth treated every 2 days for 4 days by hemocytometry. It is filed as functional, cell-based. The following applies: DU-145.
The test system of series [12] is A549. Briefly: Antiproliferative activity against human A549 cells assessed as reduction in cell growth after 72 hrs by sulforhodamine B assay. Conditions: A549, 72 h. For orientation: In SRB staining, fixed cells bind dye roughly in proportion to their protein.
Another series relates to MDA-MB-231. Description: Antiproliferative activity against human MDA-MB-231 cells assessed as reduction in cell growth after 72 hrs by sulforhodamine B assay. The class given is functional, cell-based. The following applies: MDA-MB-231, 72 h.
Another series deals with MCF7. Description: Antiproliferative activity against human MCF7 cells assessed as reduction in cell growth after 72 hrs by sulforhodamine B assay. Conditions: MCF7, 72 h.
The subject of the next series is KB. Briefly: Antiproliferative activity against human KB cells assessed as reduction in cell growth after 72 hrs by sulforhodamine B assay.
The nature of series [13]: Antiproliferative activity against human KBVIN cells assessed as reduction in cell growth after 72 hrs by sulforhodamine B assay. It is filed as functional, cell-based.
The test system of series [14] is PC-3. Description: Cell cycle arrest in human PC3 cells assessed as accumulation at Sub-G1 phase at 2 times IC50 after 24 to 48 hrs by propidium iodide staining based flow cytometry. It is filed as functional. (In flow cytometry, cells or beads pass a laser one at a time.)
For series [15], the system named is A549. Description: Cell cycle arrest in human A549 cells assessed as accumulation at G1 phase at 3 times IC50 after 24 to 48 hrs by propidium iodide staining based flow cytometry. The class given is functional.
The test system of series [16] is A549. Briefly: Cell cycle arrest in human A549 cells assessed as accumulation at Sub-G1 phase at 3 times IC50 after 24 to 48 hrs by propidium iodide staining based flow cytometry. The class given is functional.
The species entered for series [17] is Homo sapiens. Description: Induction of microtubule depolymerization in human PC3 cells at 2 times IC50 after 24 hrs by […] microscopic analysis. The class given is cell-based.
Series [18] concerns PC-3. Description: Antitumor activity against human PC3 cells xenografted in C.B-17 SCID mouse assessed as tumor growth inhibition at 30 mg/kg, ip administered every 4 days measured during compound dosing. The class given is functional, organism-based. In a few lines:
(§2)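 Male C.B-17 scid mice (purchased at 7 weeks) given 2.0×10⁶ PC-3 cells in 50% matrigel subcutaneously on dorsal side at 8 weeks; at ~50 mm³ tumor, randomized into groups of 5, dosing from second day at 30 mg/kg i.p. every 4 days; tumor volume and body weight followed; mean ± SD.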
(In general: In xenograft studies the graft and the host belong to different species.)

The subject of the next series is Mus musculus. Description: Toxicity in C.B-17 SCID mouse xenografted with human PC3 cells assessed as body weight loss at 30 mg/kg, ip administered every 4 days. The following applies: in vivo, 96 h. The class given is organism-based. The method, boiled down: as §2

What is called IC50 is the concentration that inhibits the measured activity by half. In the case of `O=C(/C=C/c1ccccc1O)c1cc(Cl)ccc1O`, the IC50 on Androgen receptor was below 1 µM; in the series with LNCaP [5], 3.52 µM; with PC-3 [6], 1.52 µM; in the series on DU-145, 4.5 µM; in series [8], below 3 µM; in series [9], 4.07 µM. The IC50 in [10] stood at 7.43 µM; in [11], 5.32 µM; with A549 [12], 9.1 µM; in the series on MDA-MB-231 it was 5.1 µM; in the series with MCF7 it was 4.9 µM; with KB, 5 µM. Also, the half-inhibitory concentration (IC50) in [13] came to 4.9 µM. In addition, the inhibition result in [1] was “Active”. In addition, in series [2], the inhibition entry was “Dose-dependent effect”. Moreover, the outcome (with LNCaP [3]; in series [4]; in the series listed under Homo sapiens [7]; in the series on PC-3 [14]; in the series with A549 [15]; in the series listed under Homo sapiens [17]) was Active. Moreover, the result with A549 [16] was inactive. Further, in the series on PC-3 [18], the TGI result was “Active”. For the same compound, the Activity entry in the series with Mus musculus is recorded as “Non-Toxic”.

For the origin of these results see ChEMBL document CHEMBL4270636, “5'-Chloro-2,2'-dihydroxychalcone and related flavanoids as treatments for prostate cancer” (Eur J Med Chem, 2018).
